The array DNA melting data of Ke et al. (doi:10.1101/2024.01.08.574731)

How the values were obtained:
[1] = melting temperature; fluorescence melt of hairpins on a sequencing array, two-state fit, raised by 9.35 °C to match UV melts; conditions: sodium 0.088 M
Outline: (§1)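 Hairpins were imaged by Cy3 fluorescence on a sequenced MiSeq flow cell with annealed Cy3 and quencher oligos, in 50 mM Na-HEPES pH 8.0, 25 mM NaCl, in 2.5 °C steps up to 60 °C. Bootstrapped two-state fits of normalised signals gave melting temperature and folding enthalpy. Four replicates were combined by inverse variance, and fitted temperatures were raised by 9.35 °C to match UV melts.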

[2] = folding enthalpy; higher = less favourable; fluorescence melt of hairpins on a sequencing array, two-state fit; conditions: sodium 0.088 M
Outline: as §1

| Sequence | Tm [1] [°C] | folding enthalpy [2] [kcal/mol] |
| --- | --- | --- |
| GATCCGGATTCGGATC ((((((....)))))) | 59.1 | -35.7 |
| GGTATCGAAAGATCACC ((((((....))).))) | 35 | -21.9 |
| GCAGTCGAAAGACGCTGC ((((((....)))..))) | 55.6 | -21.6 |
| GGGCCAGGAAACTGGTCC ((.((((....)))).)) | 61.9 | -35 |
| GATCTGATGCAGATC ((((((...)))))) | 48 | -34.5 |
| GACTTAGGAAACTAAGCC (.(((((....))))).) | 34.2 | -21.9 |
| GATCTCGACAGAGATC ((((((....)))))) | 66.8 | -41.9 |
| GATCAGAGCGCTGATC ((((((....)))))) | 49.1 | -27.4 |
| GCTAGGCGAAAGCATGGC ((.(.((....)).).)) | 50.1 | -20.7 |
| GATCCGTCAACGGATC ((((((....)))))) | 62 | -35.9 |
| GCTCTCGAAAGAGATAGC ((((((....)))..))) | 41.8 | -22.6 |
| GACATTGGAAACAATGCC (.(((((....))))).) | 38.1 | -21.5 |
| GATCCGACCGCGGATC ((((((....)))))) | 56.8 | -34.6 |
| GTCCCCGAAAGGGCTGAC ((((((....)))..))) | 34.8 | -11.7 |
| GCGCTGCGAAAGCTGGGC ((.(.((....)).).)) | 62.4 | -24.4 |
| GATCGAGGTCTCGATC ((((((....)))))) | 55.8 | -38.5 |
| GCCTCAGGAAACTAAGGC ((((.((....)).)))) | 37.6 | -27.7 |
| GTTGCGACGAAAGTCAAC (((..(((....)))))) | 33.5 | -16.8 |
| GATGTGGAAACACATC ((((((....)))))) | 57.1 | -35.5 |
| GATCGCAGGCGCGATC ((((((....)))))) | 68.3 | -35.1 |
| GATCTACCAATAGATC ((((((....)))))) | 38.1 | -25.6 |
| GTCCCCGAAAGGGCGAC ((((((....))).))) | 52.7 | -20.8 |
| GCATATGGAAACGTATGC (((((.(....).))))) | 47 | -33.3 |

| Sequence | Tm [1] [°C] | folding enthalpy [2] [kcal/mol] |
| --- | --- | --- |
| GTCGGCGAAAGCCGGAC ((((((....))).))) | 61.1 | -12.4 |
| GCTCCGCGAAAGCTTAGC (((..((....))..))) | 35.1 | -14.4 |
| GCGAAGCGAAAGCATAGC ((.(.((....)).).)) | 52.5 | -15.7 |
| GGCTCCTCGAAAGAGGCC (((..(((....)))))) | 39.5 | -14 |
| GAGTATGGAAACATACTC (((((((....))))))) | 54.4 | -37.6 |
| GATGACGAAAGTCATC ((((((....)))))) | 67.4 | -36.3 |
| GAACTCGGAAACGGGTTC ((((.((....)).)))) | 50.4 | -35.1 |
| GCTGTGCGAAAGCCGAGC (((..((....))..))) | 41.8 | -19 |
| GCCTCGCGAAAGCGGCGC ((..(((....)))..)) | 58.5 | -16.4 |
| GATCAGGTGCTGATC ((((((...)))))) | 48.6 | -39 |
| GATCTTCTTTAAGATC ((((((....)))))) | 43.3 | -38 |
| GGCGTCGAAAGACCCGCC ((((((....)))..))) | 55.3 | -17.5 |
| GTCAGTGGAAACATTGGC (.((.((....)).)).) | 30.6 | -26.2 |
| GGGAGCGAAAGCTAGCCC ((((((....)))..))) | 42.7 | -14.2 |
| GCAGATGAAAATCTGC ((((((....)))))) | 59.9 | -39 |
| GATCACCCGAGTGATC ((((((....)))))) | 57 | -41.3 |
| GGACACGAAAGTGCATCC ((((((....)))..))) | 32.7 | -11.8 |
| GATCTACAGTTAGATC ((((((....)))))) | 38.3 | -29.3 |
| GCTGGGCGAAAGCCATGC ((..(((....)))..)) | 55.1 | -19.2 |
| GCCACGCGAAAGCGTAGC ((.((((....)))).)) | 55.8 | -16.9 |
| GTAATCGAAAGATGCTAC ((((((....)))..))) | 30.2 | -17.3 |
| GGCATTGGAAACAATACC ((.((((....)))).)) | 36.6 | -25.4 |
| GCAGATGGAAACATCTAC (.(((((....))))).) | 34.7 | -19.1 |

| Sequence | Tm [1] [°C] | folding enthalpy [2] [kcal/mol] |
| --- | --- | --- |
| GGCTTCGGAAACAAAGCC (((((.(....).))))) | 44.2 | -28.3 |
| GAACTGGGAAACTGGTTC ((((..(....)..)))) | 33.3 | -25.8 |
| GTATTAGGAAACTGATAC ((((.((....)).)))) | 34.3 | -21.3 |
| GGTATCGCGAAAGCGACC (((..(((....)))))) | 31.7 | -9.09 |
| GGGAGCGAAAGCTTGCCC ((((((....)))..))) | 39.4 | -12.2 |
| GGTACCGAAAGGTGACC ((((((....))).))) | 48.4 | -21.5 |
| GTGAAATCGAAAGATCAC (((..(((....)))))) | 32.8 | -17 |
| GTTGACGAAAGTCTGAAC ((((((....)))..))) | 25.1 | -11.5 |
| GCATTGCGAAAGCCTTGC (((..((....))..))) | 39.3 | -25 |
| GGCGCCGAAAGGCGTGCC ((((((....)))..))) | 54.2 | -9.73 |
| GCTAGGCGAAAGCAGAGC (((..((....))..))) | 53.3 | -23.5 |
| GATCAACGCCTTGATC ((((((....)))))) | 46.1 | -26 |
| CGCCCGGAAACGGAAGCG ((((((....)))..))) | 49.3 | -30.8 |
| GATCGGATAGCCGATC ((((((....)))))) | 55.4 | -29.6 |
| CGCGGAACGTCCGCG ((((((...)))))) | 60.5 | -39.5 |
| GATCAAGGAAACTTGACC (.(((((....))))).) | 29.8 | -18.7 |
| GCCGGCGAAAGCCCTGGC ((((((....)))..))) | 56.6 | -16.2 |
| GCGTTTCGACGC ((((....)))) | 55.9 | -28.6 |
| GATACGGGAAACTGTGTC ((.((.(....).)).)) | 33.6 | -20.1 |
| GTCGGTGGAAACACTGGC (.(.(((....))).).) | 42.8 | -27.8 |
| GATCTCGAGGGAGATC ((((((....)))))) | 51.7 | -19.9 |
| GCCATGCGAAAGCGGGGC (((..((....))..))) | 65.3 | -35 |
| GCGGGACGAAAGTCCGC (((.(((....)))))) | 69.2 | -23.1 |
